# Results taken from the array DNA melting data of Ke et al. (doi:10.1101/2024.01.08.574731).
# Legend:
# [1] = folding enthalpy; higher = less favourable; fluorescence melt of hairpins on a sequencing array, two-state fit; settings: sodium 0.088 M
# How it was run: (§1)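 With Cy3 and quencher oligos annealed, library hairpins on a sequenced MiSeq flow cell were imaged for Cy3 fluorescence in 50 mM Na-HEPES pH 8.0, 25 mM NaCl, in 2.5 °C steps up to 60 °C. Melting temperature and folding enthalpy were derived from bootstrapped two-state fits of signals normalised to pre-quench Cy3 and to control constructs. Four replicates were combined by inverse variance, with fitted temperatures raised by 9.35 °C to match UV melts.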
# [2] = melting temperature; fluorescence melt of hairpins on a sequencing array, two-state fit, raised by 9.35 °C to match UV melts; settings: sodium 0.088 M
# How it was run: as §1
Sequence,folding enthalpy [1] [kcal/mol],Tm [2] [°C]
GGTCATGGAAACATGGCC ((.((((....)))).)),-60.3,54.5
GGTCATGGAAACGTGATC (.(((.(....).))).),-20,35.5
GGTCCAGGAAACCGGACC (((((.(....).))))),-38.8,53.3
GGTCCAGGAAACTGGGCC ((.((((....)))).)),-43.4,60.2
GGTCCCCCGAAAGGGACC (((..(((....)))))),-29.9,63.9
GGTCCCGAAAGGGAACC ((((((....))).))),-18.5,60.5
GGTCCCGAAAGGGCTACC ((((((....)))..))),-10.9,39.8
GGTCCGACGAAAGTCACC (((..(((....)))))),-14.1,28.4
GGTCCGCGAAAGCGACC (((.(((....)))))),-16.8,62.4
GGTCCGGGAAACCAGACC ((((.((....)).)))),-28.6,46.4
GGTCCGGGAAACTGGACC (((((.(....).))))),-45.3,58.8
GGTCCTCCGAAAGGAACC (((..(((....)))))),-13,32.9
GGTCGACCGAAAGGTACC (((..(((....)))))),-14,31.8
GGTCGAGGAAACTCGATC (.(((((....))))).),-30.7,52.2
GGTCGAGGAAACTTGGCC ((.(.((....)).).)),-25.3,42.4
GGTCGCCCGAAAGGGACC (((..(((....)))))),-15.8,45.1
GGTCGCGAAAGCGACACC ((((((....)))..))),-5.57,60.7
GGTCGCGAAAGCGGACC ((((((....))).))),-22.9,67.1
GGTCGCGAAAGCGGCACC ((((((....)))..))),-9.3,52.8
GGTCGCGAAAGCGGGACC ((((((....)))..))),-18.9,52.1
GGTCGCGGAAACACGACC (((((.(....).))))),-41,56.9
GGTCGGGGAAACTCGGCC ((.((.(....).)).)),-34,49.1
GGTCGTGCGAAAGCAACC (((..(((....)))))),-8.03,27.6

Sequence,folding enthalpy [1] [kcal/mol],Tm [2] [°C]
GGTCGTGGAAACACAACC (((.(((....))).))),-27.6,42.5
GGTCGTGGAAACACGGCC ((.((((....)))).)),-56.7,61.8
GGTCGTGGAAACATGACC ((((.((....)).)))),-34,56.5
GGTCGTGGAAACGCGACC (((((.(....).))))),-50.9,60
GGTCTACGAAAGTAAACC (((.(((....))).))),-26.2,39.3
GGTCTAGCGAAAGCTACC (((..(((....)))))),-10.1,31.2
GGTCTCCCGAAAGGGACC (((..(((....)))))),-12.4,41.2
GGTCTCGAAAGAGACACC ((((((....)))..))),-9.21,48.4
GGTCTCGAAAGAGGCACC ((((((....)))..))),-14.5,39.1
GGTCTCGGAAACGAAACC (((.(((....))).))),-27.5,39.2
GGTCTCGGAAACGGGACC ((((.((....)).)))),-44,57.5
GGTCTCGGAAACGGGATC (.((.((....)).)).),-28.8,39
GGTCTGAAAAGACC (((((....))))),-31.1,61.7
GGTCTGGAAACAGACC ((((((....)))))),-38,63.9
GGTCTGGGAAACCAAACC (((.(((....))).))),-29.9,35.1
GGTCTGGGAAACCAGATC (.(((((....))))).),-25.8,49.4
GGTCTGGGAAACCGGACC ((((.((....)).)))),-46.1,58.6
GGTCTGTCGAAAGACACC (((..(((....)))))),-11.4,30.5
GGTCTTCGAAAGAAACC (((.(((....)))))),-18.4,32.9
GGTGAACGAAAGTTACC (((.(((....)))))),-23.4,40.6
GGTGAAGAAATTCACC ((((((....)))))),-32.5,52.6
GGTGACACGAAAGTGACC (((..(((....)))))),-15.8,38.1
GGTGACCGAAAGGTACC (((.(((....)))))),-21.8,49
